Where two headings read alike, the source gives them in different places.
Tests used:
[1] = target: α7-nAChR (Mus musculus, UniProt P49582); assay: Blockade of [^125I]iodo-ASEM binding in CD-1 mouse brain by s.c. blockers; assay type: in vivo, CD-1 mice; conditions: for inhibition of [^125I]iodo-ASEM binding by blocker: SSR180711 2 mg/kg s.c., 180 min post-injection; for reduction of [^125I]iodo-ASEM accumulation in mouse brain by blocker: CB, Hipp, Ctx, Coll, 180 min, P > 0.05 vs vehicle
[2] = previously studied radioiodinated α7-nAChR radioligand; cited from earlier work
[3] = target: α7-nAChR (Rattus norvegicus, UniProt Q05941); assay type: binding
[4] = target: α3β4-nAChR (Homo sapiens, UniProt P30926+P32297); assay type: binding
[5] = target: α4β2-nAChR (Homo sapiens, UniProt P17787+P43681); assay type: binding; conditions: for α7-nAChR Binding selectivity α7/α4β2: ratio of Ki values
[6] = Regional brain distribution; assay type: in vivo, CD-1 mice; conditions: for Regional brain distribution: i.v., mean ± SD (n=3)
Outline: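 Male CD-1 mice (25–30 g) got the radioiodinated test compound by lateral tail vein: 3 μCi, specific radioactivity 1600 mCi/μmol, in 0.2 mL saline. Mice were killed by cervical dislocation at various times (three per time point). Brains were dissected on ice, and regions were weighed and γ-counted alongside injectate standards. Uptake was expressed as %ID/g tissue.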

α7-nAChR (Mus musculus, UniProt P49582), sequence (P49582 23-502): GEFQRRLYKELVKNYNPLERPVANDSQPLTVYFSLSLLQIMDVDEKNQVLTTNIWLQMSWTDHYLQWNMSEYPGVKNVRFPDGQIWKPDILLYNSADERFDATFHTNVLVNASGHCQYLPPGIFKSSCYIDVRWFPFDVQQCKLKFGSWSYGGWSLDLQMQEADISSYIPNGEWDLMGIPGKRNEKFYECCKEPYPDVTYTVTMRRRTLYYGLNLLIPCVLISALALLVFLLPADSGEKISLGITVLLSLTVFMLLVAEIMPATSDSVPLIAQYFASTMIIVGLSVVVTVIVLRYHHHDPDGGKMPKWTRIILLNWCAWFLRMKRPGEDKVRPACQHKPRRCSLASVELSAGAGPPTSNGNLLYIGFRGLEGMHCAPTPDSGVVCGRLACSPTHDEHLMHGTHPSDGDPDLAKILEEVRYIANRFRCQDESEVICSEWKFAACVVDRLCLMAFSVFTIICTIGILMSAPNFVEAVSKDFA
α4β2-nAChR, sequence (P17787 26-502): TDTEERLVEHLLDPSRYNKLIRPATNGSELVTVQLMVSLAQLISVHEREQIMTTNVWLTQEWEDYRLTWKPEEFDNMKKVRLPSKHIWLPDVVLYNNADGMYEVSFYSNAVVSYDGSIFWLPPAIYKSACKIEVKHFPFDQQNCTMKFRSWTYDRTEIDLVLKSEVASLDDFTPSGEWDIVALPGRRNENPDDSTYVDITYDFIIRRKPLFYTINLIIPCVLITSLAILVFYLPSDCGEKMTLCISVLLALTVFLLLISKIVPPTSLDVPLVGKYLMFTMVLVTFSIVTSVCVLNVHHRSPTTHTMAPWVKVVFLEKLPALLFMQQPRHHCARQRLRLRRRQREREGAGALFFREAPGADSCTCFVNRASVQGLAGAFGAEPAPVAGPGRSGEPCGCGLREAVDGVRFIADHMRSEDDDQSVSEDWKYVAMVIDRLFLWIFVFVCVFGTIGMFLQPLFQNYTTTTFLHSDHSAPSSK
α4β2-nAChR, sequence (P43681 29-627): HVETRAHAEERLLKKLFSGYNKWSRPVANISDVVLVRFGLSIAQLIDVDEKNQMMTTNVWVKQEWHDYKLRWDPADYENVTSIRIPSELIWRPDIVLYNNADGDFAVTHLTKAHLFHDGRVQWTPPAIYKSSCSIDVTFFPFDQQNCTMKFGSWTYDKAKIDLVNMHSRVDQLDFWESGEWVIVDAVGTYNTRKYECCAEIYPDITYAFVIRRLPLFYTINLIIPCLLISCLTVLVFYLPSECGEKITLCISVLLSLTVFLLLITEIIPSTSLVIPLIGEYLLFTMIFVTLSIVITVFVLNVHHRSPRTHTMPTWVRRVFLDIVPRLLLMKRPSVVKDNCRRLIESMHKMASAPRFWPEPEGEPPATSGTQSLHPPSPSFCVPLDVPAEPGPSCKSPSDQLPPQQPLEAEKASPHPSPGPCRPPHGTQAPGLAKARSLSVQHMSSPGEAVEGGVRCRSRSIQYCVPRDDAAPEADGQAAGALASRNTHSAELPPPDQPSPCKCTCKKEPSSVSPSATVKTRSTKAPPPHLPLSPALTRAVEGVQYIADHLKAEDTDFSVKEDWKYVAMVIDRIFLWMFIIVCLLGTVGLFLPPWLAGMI
α3β4-nAChR, sequence (P32297 32-505): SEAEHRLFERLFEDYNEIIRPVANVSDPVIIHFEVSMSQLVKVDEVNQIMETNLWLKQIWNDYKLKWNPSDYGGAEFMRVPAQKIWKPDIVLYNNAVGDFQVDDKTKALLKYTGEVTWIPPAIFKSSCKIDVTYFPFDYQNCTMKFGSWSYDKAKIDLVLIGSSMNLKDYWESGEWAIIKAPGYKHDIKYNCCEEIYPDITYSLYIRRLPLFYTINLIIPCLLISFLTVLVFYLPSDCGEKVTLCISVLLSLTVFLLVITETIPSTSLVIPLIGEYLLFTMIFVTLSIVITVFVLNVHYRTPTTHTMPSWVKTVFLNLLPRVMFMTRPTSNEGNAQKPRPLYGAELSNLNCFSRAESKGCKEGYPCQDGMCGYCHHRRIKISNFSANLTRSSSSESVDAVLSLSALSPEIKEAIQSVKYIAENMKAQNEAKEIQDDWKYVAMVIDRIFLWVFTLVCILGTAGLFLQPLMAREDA
α3β4-nAChR, sequence (P30926 22-498): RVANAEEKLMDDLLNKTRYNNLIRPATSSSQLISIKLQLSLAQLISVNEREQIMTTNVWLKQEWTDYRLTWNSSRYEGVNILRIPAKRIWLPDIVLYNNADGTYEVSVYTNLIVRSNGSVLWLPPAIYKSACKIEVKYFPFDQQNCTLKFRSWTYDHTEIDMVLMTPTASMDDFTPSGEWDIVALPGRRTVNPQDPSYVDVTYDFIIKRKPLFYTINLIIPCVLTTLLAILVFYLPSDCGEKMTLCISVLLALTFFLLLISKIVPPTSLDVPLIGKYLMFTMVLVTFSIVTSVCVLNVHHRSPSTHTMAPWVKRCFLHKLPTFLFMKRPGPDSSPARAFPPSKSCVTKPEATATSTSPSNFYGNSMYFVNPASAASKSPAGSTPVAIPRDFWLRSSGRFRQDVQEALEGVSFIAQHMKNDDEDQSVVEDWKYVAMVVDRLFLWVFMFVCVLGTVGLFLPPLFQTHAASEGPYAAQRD
α7-nAChR (Rattus norvegicus, UniProt Q05941), sequence (Q05941 23-502): as the sequence (P49582 23-502) above, with T402A counted along it

Structure (SMILES): O=C(Oc1ccc(Br)cc1)N1CCN2CCC1CC2 [SSR180711]
- inhibition of [^125I]iodo-ASEM binding by blocker ([1]; cerebellum, P = 0.27): the blockade was negligible
- inhibition of [^125I]iodo-ASEM binding by blocker ([1]; superior and inferior colliculi and hippocampus, P < 0.01): significantly inhibited

Structure (SMILES): [125I]c1occc1-c1cnc2c(c1)C[C@@]1(CN3CCC1CC3)O2 [(1S,2R,4S)-5′-(2-[^125I]iodofuran-3-yl)-3′H-4-azaspiro[bicyclo[2.2.2]octane-2,2′-furo[2,3-b]pyridine]]
- colliculus to cerebellum ratio [2]: ~ 2.5

Structure (SMILES): O=c1cccc2n1C[C@@H]1CNC[C@H]2C1 [cytisine]
- reduction of [^125I]iodo-ASEM accumulation in mouse brain by blocker ([1]; cytisine 0.5 mg/kg s.c.): neither cytisine nor ondansetron reduced

Structure (SMILES): O=S1(=O)c2cc(N3CCN4CCC3CC4)ccc2-c2cccc(I)c21 [iodo-ASEM]
- Ki ([3]; α7 (rat), HEK-293 membranes, [^3H]epibatidine, mean ± SEM (n=3)): 0.0005 ± 0.0002 µM
- α7-nAChR Binding selectivity α7/α3β4 ([4]; ratio of Ki values): α7/α3β4 = 90
- Ki ([4]; α3β4 (human), HEK-293 membranes, [^3H]epibatidine, mean ± SEM (n=3)): 0.045 ± 0.008 µM
- α7-nAChR Binding selectivity α7/α4β2 [5]: α7/α4β2 = 3,414
- Ki ([5]; α4β2 (human), HEK-293 membranes, [^3H]epibatidine, mean ± SEM (n=3)): 1.71 ± 0.373 µM

Structure (SMILES): Cc1nccn1CC1CCc2c(c3ccccc3n2C)C1=O (centres unmarked) [ondansetron]
- reduction of [^125I]iodo-ASEM accumulation in mouse brain by blocker ([1]; ondansetron 2 mg/kg s.c.): neither cytisine nor ondansetron reduced

Structure (SMILES): O=S1(=O)c2cc(N3CCN4CCC3CC4)ccc2-c2cccc([125I])c21 [[^125I]iodo-ASEM, 3-(1,4-Diazabicyclo[3.2.2]nonan-4-yl)-6-[^125I]iododibenzo[b,d]thiophene 5,5-dioxide]
- Ki [3]: 0.0005 µM
- α7-nAChR Binding selectivity α7/α4β2 [5]: 3,414
- Regional brain distribution ([6]; Cerebellum, 5 min): 4.25±0.42 %ID/g tissue
- Regional brain distribution ([6]; Cerebellum, 20 min): 5.20±2.08 %ID/g tissue
- Regional brain distribution ([6]; Cerebellum, 60 min): 2.56±0.35 %ID/g tissue
- Regional brain distribution ([6]; Cerebellum, 120 min): 1.41±0.08 %ID/g tissue
- Regional brain distribution ([6]; Cerebellum, 180 min): 0.76±0.15 %ID/g tissue
- Regional brain distribution ([6]; Cerebellum, 240 min): 0.38±0.05 %ID/g tissue
- Regional brain distribution ([6]; Cerebellum, 360 min): 0.21±0.04 %ID/g tissue
- Regional brain distribution ([6]; Cortex, 5 min): 4.78±0.47 %ID/g tissue
- Regional brain distribution ([6]; Cortex, 20 min): 6.25±0.28 %ID/g tissue
- Regional brain distribution ([6]; Cortex, 60 min): 6.50±0.57 %ID/g tissue
- Regional brain distribution ([6]; Cortex, 120 min): 4.29±0.42 %ID/g tissue
- Regional brain distribution ([6]; Cortex, 180 min): 2.74±0.55 %ID/g tissue
- Regional brain distribution ([6]; Cortex, 240 min): 1.40±0.06 %ID/g tissue
- Regional brain distribution ([6]; Cortex, 360 min): 0.72±0.12 %ID/g tissue
- Regional brain distribution ([6]; Hippocampus, 5 min): 3.63±0.40 %ID/g tissue
- Regional brain distribution ([6]; Hippocampus, 20 min): 5.09±0.86 %ID/g tissue
- Regional brain distribution ([6]; Hippocampus, 60 min): 4.40±0.12 %ID/g tissue
- Regional brain distribution ([6]; Hippocampus, 120 min): 3.40±2.03 %ID/g tissue
- Regional brain distribution ([6]; Hippocampus, 180 min): 2.66±0.58 %ID/g tissue
- Regional brain distribution ([6]; Hippocampus, 240 min): 1.70±0.28 %ID/g tissue
- Regional brain distribution ([6]; Hippocampus, 360 min): 0.97±0.12 %ID/g tissue
- Regional brain distribution ([6]; Rest of brain, 5 min): 3.89±0.42 %ID/g tissue
- Regional brain distribution ([6]; Rest of brain, 20 min): 4.90±0.24 %ID/g tissue
- Regional brain distribution ([6]; Rest of brain, 60 min): 4.60±0.18 %ID/g tissue
- Regional brain distribution ([6]; Rest of brain, 120 min): 3.24±0.26 %ID/g tissue
- Regional brain distribution ([6]; Rest of brain, 180 min): 2.09±0.40 %ID/g tissue
- Regional brain distribution ([6]; Rest of brain, 360 min): 0.57±0.05 %ID/g tissue
- Regional brain distribution ([6]; Superior & inferior Colliculi, 5 min): 4.09±0.71 %ID/g tissue
- Regional brain distribution ([6]; Superior & inferior Colliculi, 20 min): 5.50±0.51 %ID/g tissue
- Regional brain distribution ([6]; Superior & inferior Colliculi, 60 min): 5.14±0.20 %ID/g tissue
- Regional brain distribution ([6]; Superior & inferior Colliculi, 120 min): 4.37±0.57 %ID/g tissue
- Regional brain distribution ([6]; Superior & inferior Colliculi, 180 min): 3.16±0.75 %ID/g tissue
- Regional brain distribution ([6]; Superior & inferior Colliculi, 240 min): 1.50±0.28 %ID/g tissue
- Regional brain distribution ([6]; Superior & inferior Colliculi, 360 min): 0.87±0.08 %ID/g tissue
- colliculus to cerebellum ratio, maximum ([6]; at 180 min post-injection, CD-1 mice): 4.2
